B1: tRNA (parent)
chain: GUUCCGUUGGCGUAAUGGUAACGCGUCUCCCUCCUAAGGAGAAGACUGCGGGUUCGAGUCCCGUACGGAACG

The values that follow come from the RNAGym collection of RNA variant scans (doi:10.1126/science.aae0568).

Variants at the floor of the assay were thinned out. A value given as a limit tells only on which side of the number the result lay.

This series covers variants of B1. Put plainly: yeast fitness relative to wild type (ratio to wild type); higher = fitter; tRNA-Arg(CCU), competitive growth, 37 C, YPD. In short, it runs like this:
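Variants of the tRNA-Arg(CCU) gene, chemically synthesised with a 3% per-site mutation rate at 69 sites, were placed at the native genomic locus in Saccharomyces cerevisiae. The pooled strains were competed in YPD at 37°C for 24 hours in six parallel replicates. Gene amplicons from the start population and from each end population were read by 100-nucleotide paired-end sequencing. Darwinian fitness relative to wild type came from changes in genotype frequencies; genotypes needed ≥ 100 starting reads, and estimates < 0.5 were set to 0.5.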
For G6C C33G A36C C49A, the yeast fitness was ≤ 0.5.
The value for G6A U64C was 0.874; that for G6A U32C C46G was 0.694; that for G6C C11A C22U U47C C66A was ≤ 0.5.
For the variant G6C C31U, the yeast fitness turned out to be 0.93.
Turning to G6C C31A, the yeast fitness worked out at 0.808.
On to G6A G58C, for which the yeast fitness worked out at 1.08.
The value for G6A G58A was 0.902.
As to G6A U8C A70U, the yeast fitness was determined as 0.57.
The value for G6C C24A G58C A65C was ≤ 0.5; that for G6A G58A G68C was 0.649; that for G6C C11U U19C C22A U35C A69U was ≤ 0.5.
On to G6A U47C, for which the yeast fitness amounted to 0.878.
G6A U47A: the yeast fitness was 0.692.
The value for G6C A15G A21G G25A A40C C61A A65U was ≤ 0.5; that for G6A G39C C55G was ≤ 0.5.
As to G6C A15C A21C C34U A37U A57U, the yeast fitness is ≤ 0.5.
The value for G6C A45C U47C G68C was ≤ 0.5.
The value for G6A U8A C24U A40U was 0.684; that for G6C A20G A45U was 0.507.
The value for G6C A14U A36G A42G G52A G58A was ≤ 0.5; that for G6A G39C G44C C46U was ≤ 0.5; that for G6A U16C C22U A37U C49A C62U was ≤ 0.5.
G6C C33G A36C: the yeast fitness is ≤ 0.5.
The figure for G6A U47G U54C is ≤ 0.5; for G6C A14G G39C it is ≤ 0.5.
With G6C C34G G38A, the yeast fitness was ≤ 0.5.
As for G6C C31G C33G U47C G51A, the yeast fitness was ≤ 0.5.
The value for G6C A42C A65G C66G was 0.532; that for G6C A40U was 0.803.
The figure for G6A G41C A43G C49U is 0.745.
The figure for G6C A37G G44C A57U G68C is ≤ 0.5; for G6C C33A A40G A57U it is ≤ 0.5; for G6A G44A C60G U64C it is ≤ 0.5.
With G6C A42G C46A, the yeast fitness was found to be 0.695.
As for G6C A15G C24U C60A, the yeast fitness was found to be 0.554.
The figure for G6C A15C A21C C34U A37U C55A U59C C61A C62U is 0.537; for G6C C27A G44A it is 0.629.
The value for G6A U7A G38C was 0.603; that for G6C C22A C46A C61G A69G was ≤ 0.5; that for G6C C30U C46A G67C was ≤ 0.5.
The figure for G6C C11G A15U C31G C61G A69G is 0.657; for G6C C22U C24G C27U C29A C30U C31G C49U C66U G67A it is ≤ 0.5; for G6C C31U A36G G52C G68A it is ≤ 0.5.
For the variant G6A U8C A14C C61U, the yeast fitness was ≤ 0.5.
The figure for G6C A42U G67A is ≤ 0.5; for G6C A15C it is 0.689.
The value for G6C A40G C61A was ≤ 0.5; that for G6A G52C C66U was 0.584.
The value for G6C A21G G48A A57C G67A was ≤ 0.5; that for G6C A37U A43U was 0.525; that for G6C C11G A15C G25C C27G C30G G38C A40G was ≤ 0.5.
Regarding G6C C11G A15C G25C C27G C30G G38C A70C, the yeast fitness is ≤ 0.5.
Consider G6A G41A A42C G50C A70G, for which the yeast fitness was 0.543.
For G6A G63A, the yeast fitness is 0.883.
The figure for G6C C22A C31G G51A C66U is ≤ 0.5; for G6C A45C G48A G51C it is ≤ 0.5; for G6C C22U C24G C27U C29A C30U C31G it is ≤ 0.5.
As to G6C A14G A20C C66U, the yeast fitness is ≤ 0.5.
The value for G6C C34G G38A U64A was ≤ 0.5.
The figure for G6C C22A C31G is ≤ 0.5; for G6C C11U C24A it is ≤ 0.5; for G6C A14C G44C C62G it is ≤ 0.5.
The figure for G6C A15G G51A is ≤ 0.5.
Consider G6A U13G G48A G50A U54A, for which the yeast fitness is ≤ 0.5.
For G6A U13G A40U, the yeast fitness is 0.502.
The value for G6A U32C G44A C46A G52A C66U was 0.567; that for G6A U16G A21G was 0.544.
As for G6A U47A U64A, the yeast fitness was ≤ 0.5.
The figure for G6C C55G G68A is ≤ 0.5; for G6C C11G C22U it is 0.606; for G6A U8A G23C it is ≤ 0.5.
The value for G6C C31A C33U C62U was ≤ 0.5; that for G6C A45C C55U A69C was ≤ 0.5.
For G6A G50A U53G A69G, the yeast fitness is ≤ 0.5.
The figure for G6A U13G A36U C46G C62A is ≤ 0.5; for G6C C29G G39C it is 0.931.
For the variant G6C C22U, the yeast fitness turned out to be 0.706.
Turning to G6C A42C C62G, the yeast fitness was ≤ 0.5.
The value for G6C A37C G51A U53C was ≤ 0.5; that for G6C A57U C62U was ≤ 0.5.
Take G6A U26C: the yeast fitness stood at 0.842.
The figure for G6C C11G A20G G48C A57G U59A C60A is ≤ 0.5; for G6A U8C U54C it is 0.552.
The figure for G6C C27U G56A C61U is ≤ 0.5.
The figure for G6C A14G U28A C46G U54C G68U is ≤ 0.5; for G6C C11G C61U it is ≤ 0.5.
For the variant G6C A20U C22U C24U, the yeast fitness was ≤ 0.5.
With G6C A21C C22G, the yeast fitness is ≤ 0.5.
The value for G6C C31A G38A A65G was ≤ 0.5.
The figure for G6C A14G C27A A42C G52A G56A G63C is ≤ 0.5; for G6A U8A C11U it is ≤ 0.5.
In the case of G6C A37U, the yeast fitness came to 0.677.
The value for G6C A37G was 0.728; that for G6A U7G C22G G50A was ≤ 0.5; that for G6C A45U C60A C61A G63A was ≤ 0.5.
The figure for G6A U16C is 0.974; for G6A U16A it is 0.769.
The figure for G6C C11G C61U A70U is ≤ 0.5; for G6A U35A it is 0.775; for G6C C24G C30G it is ≤ 0.5.
In the case of G6A G41A, the yeast fitness was determined as 0.822.
The value for G6C A20G A42U was 0.63; that for G6C A15C C31U was ≤ 0.5.
The value for G6C C30A A42C was 0.546.
The figure for G6C C46G C62U G63A C66U is ≤ 0.5.
Turning to G6C A21G, the yeast fitness is 0.857.
The value for G6A U13C C31U U32C G67C was ≤ 0.5; that for G6A U8C U13G C27U C61G was 0.567; that for G6C C11U C34G was ≤ 0.5.
The figure for G6A U35C G44A G48C C55G A69U is ≤ 0.5; for G6A G68C it is 0.754.
The figure for G6C C11U A65U is 0.578.
Consider G6C C11A C34G A65G, for which the yeast fitness was ≤ 0.5.
The figure for G6A G67A is 0.872; for G6A G48C C66U it is 0.769; for G6C C33G G41C G56C G58A G63C A65U it is ≤ 0.5.
The value for G6C C29A A40G G51C was 0.657; that for G6A U13G U35C A57C was ≤ 0.5.
The value for G6C A14G A20C U64A G67A was 0.562; that for G6A G51A C60G was ≤ 0.5; that for G6C A57G was 0.968.
For the variant G6C C11G A14U A20G C22U G44A C55A, the yeast fitness was ≤ 0.5.
The figure for G6A U19G A43U A65G G68A is ≤ 0.5; for G6A U28A G68A it is 0.533; for G6C C11G A14U C22U G44A C55A it is ≤ 0.5.
The value for G6A G44U C66U was 0.601; that for G6C A21G G48A was 0.977.
The figure for G6C C29G C60A is ≤ 0.5; for G6C A20U C30G C61A it is ≤ 0.5.
For G6C A15U A42G A65G, the yeast fitness was ≤ 0.5.
In the case of G6A U19C C24U, the yeast fitness came to 0.744.
The value for G6C A20U C30G A65G A70U was 0.53; that for G6A U13A G17A G23C A45G was 0.602; that for G6C A43U C61G C62A was 0.618.
The figure for G6C C31G C46A G63C A65U is ≤ 0.5; for G6C A45U G50A it is 0.658; for G6C A42G it is 0.815.
The figure for G6A G39A A65C is 0.605; for G6C C33G A36C C49A G56A C60G A70U it is ≤ 0.5; for G6C A43G it is 0.851.
On to G6C A20U, for which the yeast fitness was 0.812.
The figure for G6A G41A G51C is ≤ 0.5; for G6C C31U U53C C62U it is ≤ 0.5.
On to G6A U8C A42C A45U C61G, for which the yeast fitness was ≤ 0.5.
The value for G6A U26A A57C G67A A69U was ≤ 0.5; that for G6C A70C was 0.938.
The figure for G6C A70G is 0.948.
Regarding G6C C46A, the yeast fitness amounted to 0.951.
For the variant G6C C46G, the yeast fitness worked out at 0.823.
The value for G6C C11U A45U was 0.559; that for G6A G48A A65C was 0.541.
The figure for G6C C27G C34A A65C is ≤ 0.5; for G6C A14G A20C U54A A57C it is ≤ 0.5; for G6C A45U it is 0.823.
The value for G6C C11G G48C A57G U59A C60A was ≤ 0.5.
Regarding G6C A20U A36C A40G A43U A57C, the yeast fitness is ≤ 0.5.
The figure for G6C C46U C60A is 0.644; for G6C C24U U47C A57U it is ≤ 0.5; for G6C A14G U35G G51A it is ≤ 0.5.
The figure for G6A U28A C31G U35A U47A U54A is ≤ 0.5.
The value for G6A U8C C31G C60G was ≤ 0.5; that for G6C A14G U16C A42U G52U was ≤ 0.5.
Turning to G6A U59C C62U, the yeast fitness came out at 0.543.
The value for G6A U13C C27G A37U C60A was ≤ 0.5.
The figure for G6C C24A C34U C49G G52C C55U C62G is ≤ 0.5; for G6C C11A C22A C29G it is ≤ 0.5.
